Laboratory results: ChEMBL document CHEMBL4368872, “Synthesis and anticonvulsant activity of phenoxyacetyl derivatives of amines, including aminoalkanols and amino acids” (Medchemcomm, 2018)
Activity calls are given as the source filed them.

Experiments:
[1] = Neurotoxicity in Sprague-Dawley rat at 100 mg/kg, ip measured after 2 hrs by rotarod test; type: toxicity, organism-based; conditions: in vivo, 2 h
Outline: (§1)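 Rat neurotoxicity after i.p. or p.o. dosing was scored as animals impaired / animals tested at each time point. For p.o. dosing, TD50 was obtained by probit analysis.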

Mus musculus [2] = test: Anticonvulsant activity in CF-1 mouse model of maximal electroshock-induced seizure assessed as suppression of tonic hind limb extension at 30 mg/kg, ip measured at 0.5 hrs post dose; type: functional, organism-based
Outline: (§2)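 Mice dosed i.p. and given maximal electroshock at 50 mA. Read-out is protection, reported as number protected / number tested at 0.25, 0.5, 1 and 4 h after dosing.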

Mus musculus [3] = test: Anticonvulsant activity in CF-1 mouse model of maximal electroshock-induced seizure assessed as suppression of tonic hind limb extension at 110 mg/kg, ip measured at 1 hr post dose; type: functional, organism-based; outline: as §2
Mus musculus [4] = test: Anticonvulsant activity in CF-1 mouse model of maximal electroshock-induced seizure assessed as suppression of tonic hind limb extension at 30 mg/kg, ip measured at 4 hrs post dose; type: functional, organism-based; outline: as §2
Mus musculus [5] = test: Anticonvulsant activity in CF-1 mouse model of maximal electroshock-induced seizure assessed as suppression of tonic hind limb extension at 100 mg/kg, ip measured at 4 hrs post dose; type: functional, organism-based; outline: as §2
Mus musculus [6] = test: Anticonvulsant activity in CF-1 mouse model of subcutaneous pentylenetetrazole-induced seizure assessed as reduction in convulsions at 100 mg/kg, ip measured at 4 hrs post dose; type: functional, organism-based
Outline: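 Mice dosed i.p., then given pentylenetetrazole 85 mg/kg in 0.9% NaCl s.c. into the posterior midline of the neck. Seizures watched for at least 30 min. Scored as protected / tested at 0.5 and 4 h.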

[7] = Neurotoxicity in CF-1 mouse at 30 mg/kg, ip measured after 0.5 hrs by rotarod test; type: toxicity, organism-based; conditions: in vivo
Outline: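 Mice dosed i.p. were placed on a 1 in. knurled rod turning at 6 rpm. Toxicity was scored as failure to keep balance for at least 1 min, i.e. falling off three or more times. Results are reported as animals showing toxicity / animals tested at each time point.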

[8] = Neurotoxicity in Sprague-Dawley rat at 30 mg/kg, po measured after 1 hr by rotarod test; type: toxicity, organism-based; conditions: in vivo; outline: as §1
[9] = Neurotoxicity in Sprague-Dawley rat at 300 mg/kg, ip measured after 0.25 hrs by rotarod test; type: toxicity, organism-based; conditions: in vivo; outline: as §1
[10] = Neurotoxicity in Sprague-Dawley rat at 30 mg/kg, ip measured after 0.5 hrs by rotarod test; type: toxicity, organism-based; conditions: in vivo; outline: as §1
[11] = Neurotoxicity in Sprague-Dawley rat at 300 mg/kg, ip measured after 0.5 hrs by rotarod test; type: toxicity, organism-based; conditions: in vivo; outline: as §1
[12] = Neurotoxicity in Sprague-Dawley rat at 30 mg/kg, ip measured after 1 hr by rotarod test; type: toxicity, organism-based; conditions: in vivo; outline: as §1
[13] = Neurotoxicity in Sprague-Dawley rat at 300 mg/kg, ip measured after 1 hr by rotarod test; type: toxicity, organism-based; conditions: in vivo; outline: as §1
[14] = Neurotoxicity in Sprague-Dawley rat at 30 mg/kg, ip measured after 4 hrs by rotarod test; type: toxicity, organism-based; conditions: in vivo; outline: as §1
Rattus norvegicus [15] = test: Anticonvulsant activity in hippocampal kindling Sprague-Dawley rat model assessed as after discharge time at 50 mg/kg, ip administered as single dose measured immediately; type: functional
Outline: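 Rats implanted with a hippocampal electrode and kindled with suprathreshold trains (200 µA, 10 s, 50 Hz) every 30 min for 6 h on alternate days until fully kindled. One week later they received a single i.p. dose. Seizure score (Racine scale) and afterdischarge duration were recorded at 0–135 min and compared with the control stimulus given 15 min before dosing; each animal served as its own control. Values are mean ± SEM.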

Astrocyte = test: Cytotoxicity against mouse astrocytes at 10 to 200 uM after 24 hrs by MTT assay; type: cell-based
Outline: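 Mouse astrocyte line (CRL-2541) grown in DMEM with 10% FBS at 37 °C, 5% CO2. Seeded at 1×10^4 per well in 1% FBS medium, treated with 10–200 µM for 24 h against vehicle controls. MTT reagent added for 4 h at 37 °C, crystals dissolved, absorbance read at 570 nm.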

[16] = Half life in rat liver microsomes at 20 uM preincubated for 15 mins followed by NADPH generating system addition and measured by LC-MS/MS analysis; type: ADME, Microsome
Outline: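 Test compound at 20 µM preincubated 15 min with male rat liver microsomes (0.4 mg ml⁻¹) in 100 mM potassium phosphate, pH 7.4. Started with NADP⁺ (3.4 mM), glucose 6-phosphate (7.7 mM) and G6PDH (0.6 U ml⁻¹). Run 5–60 min at 37 °C in duplicate, stopped with cold perchloric acid plus internal standard, supernatant analysed by LC-MS/MS. Half-life and Cl_int derived by literature methods.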

[17] = Mutagenicity in Salmonella typhimurium TA100 assessed as mutagenicity index at 50 to 500 ug/plate preincubated for 30 mins followed by top agar addition and measured after 48 hrs in presence of liver S9 fraction by Ames test; type: toxicity, subcellular; conditions: salmonella enterica subsp. enterica serovar typhimurium, s9, 48 h
Outline: (§3)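 Ames plate incorporation in S. typhimurium TA100 or TA1535, with or without S9. Overnight culture, compound in DMSO (50–500 µg per plate) and buffer or S9 mix preincubated 30 min at 37 °C, then top agar on glucose minimal agar. Incubated 48 h at 37 °C, revertants counted in triplicate. Vehicle negative control; NaN3 (−S9) and 2AA (+S9) positive controls. MI = revertants with compound / negative-control revertants; MI ≥ 2 with dose-response counts as positive.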

[18] = Mutagenicity in Salmonella typhimurium TA1535 assessed as mutagenicity index at 50 to 500 ug/plate preincubated for 30 mins followed by top agar addition and measured after 48 hrs in absence of liver S9 fraction by Ames test; type: toxicity; conditions: salmonella enterica subsp. enterica serovar typhimurium, s9, 48 h; outline: as §3
Salmonella typhimurium [19] = test: Antimutagenic activity against Salmonella typhimurium TA100 assessed as inhibition of NaN3-induced mutation at 500 ug/plate preincubated for 30 mins followed by top agar addition and measured after 48 hrs in presence of liver S9 fraction by Ames test relative to control; type: organism-based; conditions: salmonella enterica subsp. enterica serovar typhimurium, s9, 48 h
Salmonella typhimurium [20] = test: Antimutagenic activity against Salmonella typhimurium TA100 assessed as inhibition of NaN3-induced mutation at 250 ug/plate preincubated for 30 mins followed by top agar addition and measured after 48 hrs in presence of liver S9 fraction by Ames test relative to control; type: organism-based; conditions: salmonella enterica subsp. enterica serovar typhimurium, s9, 48 h
Salmonella typhimurium [21] = test: Antimutagenic activity against Salmonella typhimurium TA100 assessed as inhibition of NaN3-induced mutation at 100 ug/plate preincubated for 30 mins followed by top agar addition and measured after 48 hrs in presence of liver S9 fraction by Ames test relative to control; type: organism-based; conditions: salmonella enterica subsp. enterica serovar typhimurium, s9, 48 h
Salmonella typhimurium [22] = test: Antimutagenic activity against Salmonella typhimurium TA1535 assessed as inhibition of NaN3-induced mutation at 100 ug/plate preincubated for 30 mins followed by top agar addition and measured after 48 hrs in presence of liver S9 fraction by Ames test relative to control; type: organism-based; conditions: salmonella enterica subsp. enterica serovar typhimurium, s9, 48 h
Salmonella typhimurium [23] = test: Antimutagenic activity against Salmonella typhimurium TA1535 assessed as inhibition of NaN3-induced mutation at 50 ug/plate preincubated for 30 mins followed by top agar addition and measured after 48 hrs in presence of liver S9 fraction by Ames test relative to control; type: organism-based; conditions: salmonella enterica subsp. enterica serovar typhimurium, s9, 48 h
Rattus norvegicus [24] = test: Anticonvulsant activity in po dosed Sprague-Dawley rat model of maximal electroshock-induced seizure assessed as time required for suppression of tonic hind limb extension; type: functional
Outline: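 Rats dosed p.o. and tested by MES at 150 mA. ED50 derived by probit analysis from quantitative dose groups, run at the time of peak effect (hours).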

Compound | Activity (Mus musculus [2]) | Activity (Mus musculus [4]) | Activity (Mus musculus [5]) | Activity (Mus musculus [6]) | Activity [7] | Activity [8] | half-life at 20 µM [16] | Activity index [17] | Activity index [18] | inhibition (INH) (Salmonella typhimurium [19]) | inhibition (INH) (Salmonella typhimurium [20]) | inhibition (INH) (Salmonella typhimurium [21]) | inhibition (INH) (Salmonella typhimurium [22]) | inhibition (INH) (Salmonella typhimurium [23]) | also measured
Cc1cccc(C)c1OCC(=O)N[C@H](C)CO | inactive | inactive | inactive | inactive | Non-Toxic | Non-Toxic | 3.04 h | 0.7 to 1.7 | 0.7 to 1.7 | 40% | 38% | 43% | 43% | 29% | Activity [1]: Non-Toxic; Activity (Mus musculus [3]): inactive; Activity [9]: Toxic; Activity [10]: Non-Toxic; Activity [11]: Toxic; Activity [12]: Non-Toxic; Activity [13]: Toxic; Activity [14]: Non-Toxic; Time (Rattus norvegicus [15]): 72 s; Activity (Astrocyte): Non-Toxic; Time (Rattus norvegicus [24]): 0.5 h
CCC(O)CNC(=O)COc1c(C)cccc1C (centres undefined) | inactive | inactive | inactive | inactive | Non-Toxic | Non-Toxic | 0.507 h | 0.7 to 1.7 | 0.7 to 1.7 | 47% | 11% | 26% | 51% | 42% | –
